This passage reports folding enthalpy and Tm results from the array DNA melting data of Ke et al. (doi:10.1101/2024.01.08.574731).

The nature of series [1]: folding enthalpy; higher = less favourable; fluorescence melt of hairpins on a sequencing array, two-state fit. The following applies: sodium 0.088 M. Put shortly:
(§1)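 Folding enthalpy and melting temperature come from bootstrapped two-state fits to Cy3 fluorescence of library hairpins carrying annealed Cy3 and quencher oligos on a sequenced MiSeq flow cell. Imaging was done in 50 mM Na-HEPES pH 8.0, 25 mM NaCl, stepping by 2.5 °C up to 60 °C, and signals were normalised to pre-quench Cy3 and to control constructs. Results of four replicates were combined by inverse variance, and fitted temperatures were raised by 9.35 °C to match UV melts.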

The nature of series [2]: melting temperature; fluorescence melt of hairpins on a sequencing array, two-state fit, raised by 9.35 °C to match UV melts. The following applies: sodium 0.088 M. The method in brief:
as §1

Regarding GAAAGACGAAAGTCCTTC (((.(((....))).))), the folding enthalpy in series [1] was -15.6 kcal/mol. Further, the Tm in series [2] worked out at 32.8 °C.
With GAAAGAGCGAAAGCTTTC (((..(((....)))))), the folding enthalpy in series [1] was -13.8 kcal/mol. Further, the Tm in series [2] is 32.5 °C.
The corresponding values for GAAAGCCCGAAAGGGTTC (((..(((....)))))) are -10.6 kcal/mol and 27.9 °C.
Consider GAAAGCGAAAGCTGTTTC ((((((....)))..))), for which the folding enthalpy in series [1] was -9.68 kcal/mol. Moreover, the Tm in series [2] was 32 °C.
Taken in the same sequence, the figures for GAAAGCGAAAGCTTGTTC ((((((....)))..))) were -12.5 kcal/mol and 36.8 °C.
The corresponding values for GAAAGCGGAAACGTTTTC ((((.((....)).)))) are -30.5 kcal/mol and 42.4 °C.
Consider GAAAGGAAACTTTC (((((....))))), for which the folding enthalpy in series [1] was -16.9 kcal/mol. Besides, the Tm in series [2] came to 30.4 °C.
The corresponding values for GAAAGGGCGAAAGCCTTC (((..(((....)))))) are -9.82 kcal/mol and 24.8 °C.
Taken in the same sequence, the figures for GAAAGGGGAAACCCTCTC ((.((((....)))).)) were -17.3 kcal/mol and 26.8 °C.
Taken in the same sequence, the figures for GAAAGTGGAAACGCTTTC (((((.(....).))))) were -27.6 kcal/mol and 44.2 °C.
On to GAAATACGAAAGTACTTC (((.(((....))).))), for which, in series [1], the folding enthalpy was -15.7 kcal/mol. For the same sequence, the Tm in series [2] amounted to 29.5 °C.
As for GAAATCCGAAAGGAATTC (((.(((....))).))), the folding enthalpy in series [1] was -28.1 kcal/mol. Also, in series [2], the Tm was determined as 40.9 °C.
Taken in the same sequence, the figures for GAAATCGGAAACGACTTC (((.(((....))).))) were -24.8 kcal/mol and 32.4 °C.
Regarding GAAATCGGAAACGGTTTC ((((.((....)).)))), the folding enthalpy in series [1] was -31.6 kcal/mol. Also, the Tm in series [2] was determined as 46.5 °C.
Taken in the same sequence, the figures for GAAATGAAAATTTC (((((....))))) were -12.2 kcal/mol and 30.1 °C.
Taken in the same sequence, the figures for GAAATGCGAAAGCACTTC (((.(((....))).))) were -17.1 kcal/mol and 40.7 °C.
The corresponding values for GAAATGCGAAAGCATTC (((.(((....)))))) are -10.9 kcal/mol and 45.6 °C.
In the case of GAAATGGCGAAAGCCTTC (((..(((....)))))), the folding enthalpy in series [1] is -7.87 kcal/mol. Besides, the Tm in series [2] stood at 23 °C.
Turning to GAAATGGGAAACCATTTC (((((((....))))))), in series [1], the folding enthalpy is -37.5 kcal/mol. The Tm in series [2] turned out to be 53.9 °C.
Take GAACAAGAAATTGTTC ((((((....)))))): the folding enthalpy in series [1] was -26.4 kcal/mol. Moreover, in series [2], the Tm turned out to be 45.1 °C.
Taken in the same sequence, the figures for GAACACGAAAGTGATTC ((((((....))).))) were -18.1 kcal/mol and 37.2 °C.
Taken in the same sequence, the figures for GAACACGAAAGTGCGTTC ((((((....)))..))) were -13 kcal/mol and 31.2 °C.
The corresponding values for GAACACGAAAGTGTCTTC ((((((....)))..))) are -24.3 kcal/mol and 52.8 °C.
Regarding GAACACGAAAGTGTGTTC ((((((....)))..))), in series [1], the folding enthalpy is -17.8 kcal/mol. Also, the Tm in series [2] was determined as 50 °C.
Taken in the same sequence, the figures for GAACACGGAAACGTGTCC (.(((((....))))).) were -11.2 kcal/mol and 45.2 °C.
The corresponding values for GAACATGGAAACGTGTTC (((((.(....).))))) are -40.1 kcal/mol and 44.8 °C.
Taken in the same sequence, the figures for GAACCCGAAAGGGACTTC ((((((....)))..))) were -20.2 kcal/mol and 42.9 °C.
On to GAACCCGAAAGGGATTC ((((((....))).))), for which the folding enthalpy in series [1] was -14.4 kcal/mol. Further, the Tm in series [2] is 46.4 °C.
The corresponding values for GAACCCGAAAGGGCTTTC ((((((....)))..))) are -10.4 kcal/mol and 33.8 °C.
Take GAACCCGAAAGGGTCTTC ((((((....)))..))): in series [1], the folding enthalpy is -22.8 kcal/mol. The Tm in series [2] was found to be 61.9 °C.
Take GAACCTGGAAACAGGTCC (.(((((....))))).): the folding enthalpy in series [1] was -15.9 kcal/mol. The Tm in series [2] turned out to be 40.9 °C.
The corresponding values for GAACCTGGAAACAGGTTC (((((((....))))))) are -36.9 kcal/mol and 65.5 °C.
Taken in the same sequence, the figures for GAACGACGAAAGTCTTC (((.(((....)))))) were -15.3 kcal/mol and 34.8 °C.
On to GAACGCCGAAAGGCATTC (((.(((....))).))), for which the folding enthalpy in series [1] was -17.8 kcal/mol. The Tm in series [2] turned out to be 43.3 °C.
Turning to GAACGCCGAAAGGCTTTC (((.(((....))).))), the folding enthalpy in series [1] is -17.9 kcal/mol. Moreover, the Tm in series [2] turned out to be 44.2 °C.
With GAACGCGAAAGCGGGTTC ((((((....)))..))), the folding enthalpy in series [1] is -11.9 kcal/mol. For the same sequence, the Tm in series [2] is 47.1 °C.
